Source: ChEMBL document CHEMBL1134554, “Design, synthesis, and structure-activity relationships of macrocyclic hydroxamic acids that inhibit tumor necrosis factor alpha release in vitro and in vivo” (J Med Chem, 2001)

What was measured:
Stromelysin-1 = Stromelysin-1 (Homo sapiens, UniProt P08254); test: Inhibition of human MMP-3.
[1] = target: Matrix metalloproteinase-9 (Homo sapiens, UniProt P14780); test: In vitro inhibition of human MMP-9.
Interstitial collagenase = target: T1, Interstitial collagenase (Homo sapiens, UniProt P03956); test: In vitro inhibition of human MMP-1.
T1 sequence (P03956 whole entry): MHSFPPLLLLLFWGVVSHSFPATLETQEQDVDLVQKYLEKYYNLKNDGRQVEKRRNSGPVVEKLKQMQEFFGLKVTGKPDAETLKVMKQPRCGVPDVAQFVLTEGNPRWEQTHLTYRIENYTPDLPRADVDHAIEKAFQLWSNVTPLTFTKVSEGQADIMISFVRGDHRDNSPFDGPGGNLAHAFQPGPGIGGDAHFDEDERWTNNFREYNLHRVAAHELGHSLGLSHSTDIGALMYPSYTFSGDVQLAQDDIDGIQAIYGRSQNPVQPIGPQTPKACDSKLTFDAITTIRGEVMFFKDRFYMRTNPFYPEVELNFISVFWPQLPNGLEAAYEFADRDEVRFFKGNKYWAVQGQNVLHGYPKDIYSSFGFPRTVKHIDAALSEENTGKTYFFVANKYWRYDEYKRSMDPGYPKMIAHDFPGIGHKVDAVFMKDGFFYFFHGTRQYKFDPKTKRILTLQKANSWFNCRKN

[2] = target: Disintegrin and metalloproteinase domain-containing protein 17 (Homo sapiens, UniProt P78536)
Mus musculus = test: Compound at an oral dose of 30 mg/Kg was tested for the inhibition of LPS-stimulated TNF-alpha release in mouse; assay type: functional
Summary of the method: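 Mice dosed orally at time zero, then immediately given ip D-galactosamine 20 mg plus LPS 10 μg. One hour later, animals anesthetized and bled by cardiac puncture. Plasma TNF-α quantified by mouse-specific ELISA.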

Chain of Disintegrin and metalloproteinase domain-containing protein 17 (P78536 whole entry, the tested form may be a part): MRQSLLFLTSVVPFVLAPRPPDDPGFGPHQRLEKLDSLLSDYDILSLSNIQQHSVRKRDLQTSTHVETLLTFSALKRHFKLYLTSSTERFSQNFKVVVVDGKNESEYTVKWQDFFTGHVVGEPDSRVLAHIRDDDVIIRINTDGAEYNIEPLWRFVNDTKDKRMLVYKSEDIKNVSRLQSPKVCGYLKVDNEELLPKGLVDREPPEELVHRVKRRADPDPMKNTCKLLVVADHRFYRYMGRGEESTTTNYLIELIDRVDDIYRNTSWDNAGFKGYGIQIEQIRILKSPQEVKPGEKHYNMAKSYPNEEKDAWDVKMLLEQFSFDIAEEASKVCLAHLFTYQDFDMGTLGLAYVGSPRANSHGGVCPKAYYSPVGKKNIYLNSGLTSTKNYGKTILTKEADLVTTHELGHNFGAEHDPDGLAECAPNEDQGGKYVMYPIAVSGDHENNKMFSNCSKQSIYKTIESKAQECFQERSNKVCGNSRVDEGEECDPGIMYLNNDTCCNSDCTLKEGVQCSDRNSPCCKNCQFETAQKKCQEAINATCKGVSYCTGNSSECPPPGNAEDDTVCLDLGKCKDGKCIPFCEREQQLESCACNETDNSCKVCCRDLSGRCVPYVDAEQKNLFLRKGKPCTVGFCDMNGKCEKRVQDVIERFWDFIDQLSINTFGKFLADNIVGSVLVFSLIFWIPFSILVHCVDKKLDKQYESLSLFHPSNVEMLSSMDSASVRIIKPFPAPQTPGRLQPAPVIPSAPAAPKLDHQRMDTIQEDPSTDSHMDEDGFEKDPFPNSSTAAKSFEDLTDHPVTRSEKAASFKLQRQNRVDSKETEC
Chain of Matrix metalloproteinase-9 (P14780 whole entry): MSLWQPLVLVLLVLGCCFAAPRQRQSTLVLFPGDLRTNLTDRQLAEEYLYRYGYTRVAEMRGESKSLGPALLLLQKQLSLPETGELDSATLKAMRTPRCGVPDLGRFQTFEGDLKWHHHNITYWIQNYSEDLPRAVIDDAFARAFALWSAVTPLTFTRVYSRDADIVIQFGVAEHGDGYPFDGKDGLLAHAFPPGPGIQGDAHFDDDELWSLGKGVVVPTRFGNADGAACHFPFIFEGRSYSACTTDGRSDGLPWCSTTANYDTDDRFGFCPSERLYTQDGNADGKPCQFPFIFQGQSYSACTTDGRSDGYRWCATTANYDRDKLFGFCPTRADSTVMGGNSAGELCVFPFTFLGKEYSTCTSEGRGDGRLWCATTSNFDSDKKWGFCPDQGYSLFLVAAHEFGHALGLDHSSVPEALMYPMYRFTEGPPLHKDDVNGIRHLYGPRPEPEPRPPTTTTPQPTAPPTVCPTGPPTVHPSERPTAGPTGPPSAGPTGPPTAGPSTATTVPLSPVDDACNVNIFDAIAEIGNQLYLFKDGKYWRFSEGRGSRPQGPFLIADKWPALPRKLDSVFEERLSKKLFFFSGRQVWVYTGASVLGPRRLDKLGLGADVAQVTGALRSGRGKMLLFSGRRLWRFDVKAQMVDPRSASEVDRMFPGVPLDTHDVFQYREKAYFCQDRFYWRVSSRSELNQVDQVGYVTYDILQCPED
Chain of Stromelysin-1 (P08254 whole entry): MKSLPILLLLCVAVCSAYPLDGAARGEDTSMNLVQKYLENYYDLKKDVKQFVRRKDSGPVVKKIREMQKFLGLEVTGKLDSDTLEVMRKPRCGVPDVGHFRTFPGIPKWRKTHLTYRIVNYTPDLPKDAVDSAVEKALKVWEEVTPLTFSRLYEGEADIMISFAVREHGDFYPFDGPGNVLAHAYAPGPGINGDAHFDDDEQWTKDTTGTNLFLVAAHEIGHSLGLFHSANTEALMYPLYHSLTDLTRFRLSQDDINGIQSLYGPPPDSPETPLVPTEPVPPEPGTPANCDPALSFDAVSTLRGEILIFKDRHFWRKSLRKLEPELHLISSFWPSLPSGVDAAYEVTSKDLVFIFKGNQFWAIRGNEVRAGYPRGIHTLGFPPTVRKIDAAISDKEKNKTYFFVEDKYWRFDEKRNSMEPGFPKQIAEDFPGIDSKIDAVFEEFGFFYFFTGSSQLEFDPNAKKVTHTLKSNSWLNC

| SMILES | IC50 [2] [nM] | also measured |
| --- | --- | --- |
| CNC(=O)[C@@H]1Cc2cn(c3ccccc23)CCCCO[C@H](C(=O)NO)[C@@H](CC(C)C)C(=O)N1 | 3700 | Ki (Stromelysin-1): 2.88 nM; Ki (Interstitial collagenase): < 1 nM |
| CC(C)C[C@H]1C(=O)N[C@H](C(=O)NCC(=O)N(C)C)Cc2ccc(cc2)OCCC[C@@H]1C(=O)NO | 400 | inhibition in vivo at 30 mg/kg (Mus musculus): 45% |
| CNC(=O)[C@@H]1CCCCN(C)C(=O)CO[C@H](C(=O)NO)[C@@H](CC(C)C)C(=O)N1 | 3800 | Ki (Stromelysin-1): 3 nM; Ki [1]: 3.9 nM; Ki (Interstitial collagenase): < 1 nM |
| CC(C)C[C@H]1C(=O)N[C@H](C(=O)NCC(=O)NC2CCC2)Cc2ccc(cc2)OCCC[C@@H]1C(=O)NO | 200 | inhibition in vivo at 30 mg/kg (Mus musculus): 31% |
| CCCCCC[C@H]1C(=O)N[C@H](C(=O)NCCc2ccc(S(N)(=O)=O)cc2)Cc2ccc(cc2)OCCC[C@@H]1C(=O)NO | 480 | inhibition in vivo at 30 mg/kg (Mus musculus): 26% |
| CNC(=O)[C@@H](Cc1ccc(OC)cc1)NC(=O)[C@H](CC(C)C)[C@H](C)C(=O)NO | 1800 | Ki [1]: < 1 nM; Ki (Interstitial collagenase): < 1 nM |
| CCCCCC[C@H]1C(=O)N[C@H](C(=O)N[C@H](COC(C)(C)C)C(=O)NC)Cc2ccc(cc2)OCCC[C@@H]1C(=O)NO | 300 | inhibition in vivo at 30 mg/kg (Mus musculus): 18% |
| Cc1csc(NC(=O)CNC(=O)[C@@H]2CCCCN(C)C(=O)OCCC[C@H](C(=O)NO)[C@@H](CC(C)C)C(=O)N2)n1 | 300 |  |
| CC(C)C[C@H]1C(=O)N[C@H](C(=O)NC[C@@H]2CCCO2)CCCCNC(=O)OCCC[C@@H]1C(=O)NO | 260 |  |
| CC(C)C[C@H]1C(=O)N[C@H](C(=O)NCCc2ccc(S(N)(=O)=O)cc2)Cc2ccc(cc2)OCCC[C@@H]1C(=O)NO | 1000 |  |
| COC(=O)c1csc(NC(=O)[C@@H]2CCCCNC(=O)OCCC[C@H](C(=O)NO)[C@@H](CC(C)C)C(=O)N2)n1 | 83 |  |
| CCCCCC[C@H]1C(=O)N[C@H](C(=O)N[C@H](CCCCN)C(N)=O)Cc2ccc(cc2)OCCC[C@@H]1C(=O)NO | 760 | inhibition in vivo at 30 mg/kg (Mus musculus): 36% |
| CC(C)C[C@H]1C(=O)N[C@H](C(=O)NCC(=O)NCC(F)(F)F)Cc2ccc(cc2)OCCC[C@@H]1C(=O)NO | 240 |  |
| CC(C)C[C@H]1C(=O)N[C@H](C(=O)NCC(=O)N2CCC(C(=O)O)CC2)CCCCNC(=O)OCCC[C@@H]1C(=O)NO | 220 |  |
| CC(C)C[C@H]1C(=O)N[C@H](C(=O)N[C@@H]2c3ccccc3C[C@@H]2O)CCCCNC(=O)OCCC[C@@H]1C(=O)NO | 110 |  |
| CCCCCC[C@H]1C(=O)N[C@H](C(=O)NCCCn2ccnc2)Cc2ccc(cc2)OCCC[C@@H]1C(=O)NO | 820 | inhibition in vivo at 30 mg/kg (Mus musculus): 30% |
| CNC(=O)[C@@H]1CCc2ccc(cc2)OCCC[C@H](C(=O)NO)[C@@H](CC(C)C)C(=O)N1 | 1000 | Ki (Stromelysin-1): 48 nM; Ki [1]: 2.1 nM; Ki (Interstitial collagenase): 5.3 nM |
| CC(C)C[C@H]1C(=O)N[C@H](C(=O)NCCc2ccccn2)CCCCNC(=O)OCCC[C@@H]1C(=O)NO | 390 |  |

| SMILES | IC50 [2] [nM] | also measured |
| --- | --- | --- |
| CC(C)C[C@H]1C(=O)N[C@H](C(=O)Nc2ccccc2)CCCCNC(=O)OCCC[C@@H]1C(=O)NO | 280 |  |
| CC(C)C[C@H]1C(=O)N[C@H](C(=O)NCCC(=O)N2CCOCC2)CCCCNC(=O)OCCC[C@@H]1C(=O)NO | 170 |  |
| CNC(=O)[C@@H](CCCCN)NC(=O)[C@@H]1Cc2ccc(cc2)OCCC[C@H](C(=O)NO)[C@@H](CC(C)C)C(=O)N1 | 830 |  |
| CC(C)C[C@H]1C(=O)N[C@H](C(=O)NCC(F)(F)F)Cc2ccc(cc2)OCCC[C@@H]1C(=O)NO | 680 |  |
| CCCCCC[C@H]1C(=O)N[C@H](C(=O)NCc2ccccc2)Cc2ccc(cc2)OCCC[C@@H]1C(=O)NO | 2200 |  |
| CC(C)C[C@H]1C(=O)N[C@H](C(=O)NC(C)C)Cc2ccc(cc2)OCCC[C@@H]1C(=O)NO | 700 |  |
| CC(C)C[C@H]1C(=O)N[C@H](C(=O)NCC(=O)N2CCCCC2)Cc2ccc(cc2)OCCC[C@@H]1C(=O)NO | 140 |  |
| CC(C)C[C@H]1C(=O)N[C@H](C(=O)NCc2cccnc2)CCCCNC(=O)OCCC[C@@H]1C(=O)NO | 500 |  |
| CNC(=O)[C@@H]1CSc2ccccc2NC(=O)CO[C@H](C(=O)NO)[C@@H](CC(C)C)C(=O)N1 | 8000 | Ki (Stromelysin-1): 22.3 nM; Ki (Interstitial collagenase): < 1 nM |
| CC(C)C[C@H]1C(=O)N[C@H](C(=O)NCC(=O)N2CC(C)CC(C)C2)Cc2ccc(cc2)OCCC[C@@H]1C(=O)NO (stereo partly drawn) | 270 |  |
| CC(C)C[C@H]1C(=O)N[C@H](C(=O)NCC(=O)N2CCC(O)CC2)CCCCN(C)C(=O)OCCC[C@@H]1C(=O)NO | 300 |  |
| CC(C)C[C@H]1C(=O)N[C@H](C(=O)N[C@H]2c3ccccc3C[C@H]2O)CCCCNC(=O)OCCC[C@@H]1C(=O)NO | 400 |  |
| CC(C)C[C@H]1C(=O)N[C@H](C(=O)NCC(=O)N2CCC(O)CC2)Cc2ccc(cc2)OCCC[C@@H]1C(=O)NO | 200 |  |
| CNC(=O)[C@@H]1Cc2ccc(cc2)OCCC[C@H](C(=O)NO)[C@@H](CC(C)C)C(=O)N1 | 1200 |  |
| CNC(=O)[C@@H]1CCCCN(S(=O)(=O)c2ccccc2)CCC[C@H](C(=O)NO)[C@@H](CC(C)C)C(=O)N1 | 1300 |  |
| CNC(=O)[C@@H](CC(C)C)NC(=O)[C@@H]1CCCCNC(=O)OCCC[C@H](C(=O)NO)[C@@H](CC(C)C)C(=O)N1 | 100 |  |
| COc1ccc2c(CCNC(=O)[C@@H]3CCCCNC(=O)OCCC[C@H](C(=O)NO)[C@@H](CC(C)C)C(=O)N3)c[nH]c2c1 | 94 |  |

Now from value to compound, other results behind:

| IC50 [2] [nM] | SMILES | also measured |
| --- | --- | --- |
| 2400 | CNC(=O)[C@@H]1CCCc2ccc(cc2)OCCC[C@H](C(=O)NO)[C@@H](CC(C)C)C(=O)N1 | Ki (Stromelysin-1): 16.2 nM; Ki [1]: 3.3 nM; Ki (Interstitial collagenase): 1.8 nM |
| 490 | COc1ccc2[nH]cc(CCNC(=O)[C@@H]3CCCCNC(=O)OCCC[C@H](C(=O)NO)[C@@H](CC(C)C)C(=O)N3)c2c1 |  |
| 690 | CNC(=O)[C@@H](CCCCN)NC(=O)[C@@H]1CCCCNC(=O)OCCC[C@H](C(=O)NO)[C@@H](CC(C)C)C(=O)N1 |  |
| 1200 | CNC(=O)[C@H](NC(=O)[C@@H]1CCCCNC(=O)OCCC[C@H](C(=O)NO)[C@@H](CC(C)C)C(=O)N1)C(C)(C)C |  |
| 180 | CC(C)C[C@H]1C(=O)N[C@H](C(=O)NCC(=O)N2CCC(N3CCCCC3)CC2)CCCCNC(=O)OCCC[C@@H]1C(=O)NO |  |
| 200 | CC(C)C[C@H]1C(=O)N[C@H](C(=O)NCC(=O)N2CCOCC2)CCCCN(C)C(=O)OCCC[C@@H]1C(=O)NO |  |
| 700 | CNC(=O)[C@@H](C)NC(=O)[C@@H]1Cc2ccc(cc2)OCCC[C@H](C(=O)NO)[C@@H](CC(C)C)C(=O)N1 |  |
| 120 | CNC(=O)CNC(=O)[C@@H]1CCCCNC(=O)OCCC[C@H](C(=O)NO)[C@@H](CC(C)C)C(=O)N1 |  |
| 70 | CC(C)C[C@H]1C(=O)N[C@H](C(=O)NCC(=O)N2CCN(c3ccccn3)CC2)CCCCNC(=O)OCCC[C@@H]1C(=O)NO |  |
| 150 | CC(C)C[C@H]1C(=O)N[C@H](C(=O)N[C@H](C)C(=O)N2CCOCC2)CCCCNC(=O)OCCC[C@@H]1C(=O)NO |  |
| 4490 | CNC(=O)[C@H](C)NC(=O)[C@@H]1Cc2ccc(cc2)OCCC[C@H](C(=O)NO)[C@@H](CC(C)C)C(=O)N1 |  |
| 200 | CC(C)C[C@H]1C(=O)N[C@H](C(=O)NCC(=O)Nc2ccccn2)CCCCN(C)C(=O)OCCC[C@@H]1C(=O)NO |  |
| 1600 | CNC(=O)[C@@H]1CCCCNC(=O)CC[C@H](C(=O)NO)[C@@H](CC(C)C)C(=O)N1 | Ki [1]: 3.6 nM; Ki (Interstitial collagenase): 1.4 nM |
| 300 | CC(C)C[C@H]1C(=O)N[C@H](C(=O)NCC(=O)N(C)C)CCCCN(C)C(=O)OCCC[C@@H]1C(=O)NO |  |
| 120 | CC(C)C[C@H]1C(=O)N[C@H](C(=O)Nc2nc(CC(=O)N3CCOCC3)cs2)CCCCNC(=O)OCCC[C@@H]1C(=O)NO |  |
| 210 | CNC(=O)[C@@H](CCCCNC(=O)OC(C)(C)C)NC(=O)[C@@H]1CCCCNC(=O)OCCC[C@H](C(=O)NO)[C@@H](CC(C)C)C(=O)N1 |  |
| 100 | CC(C)C[C@H]1C(=O)N[C@H](C(=O)N[C@H](CO)C(=O)N2CCOCC2)CCCCNC(=O)OCCC[C@@H]1C(=O)NO |  |
| 580 | CC(C)C[C@H]1C(=O)N[C@H](C(=O)NCC(=O)N2CCCC(C(=O)O)C2)CCCCNC(=O)OCCC[C@@H]1C(=O)NO (stereo partly drawn) |  |
| 1170 | Cc1ccc2[nH]cc(CCNC(=O)[C@@H]3CCCCNC(=O)OCCC[C@H](C(=O)NO)[C@@H](CC(C)C)C(=O)N3)c2c1 |  |
| 270 | CNC(=O)[C@@H](C)NC(=O)[C@@H]1CCCCNC(=O)OCCC[C@H](C(=O)NO)[C@@H](CC(C)C)C(=O)N1 |  |
| 950 | CNC(=O)[C@@H](COC(C)(C)C)NC(=O)[C@@H]1Cc2ccc(cc2)OCCC[C@H](C(=O)NO)[C@@H](CC(C)C)C(=O)N1 |  |
| 1400 | CNC(=O)[C@@H]1CCCCN(C(=O)OC(C)(C)C)CCC[C@H](C(=O)NO)[C@@H](CC(C)C)C(=O)N1 |  |
| 1000 | CNC(=O)[C@@H]1CCCCNC(=O)OCCC[C@H](C(=O)NO)[C@@H](CC(C)C)C(=O)N1 | Ki [1]: 1.1 nM; Ki (Interstitial collagenase): < 1 nM |
| 280 | CC(C)C[C@H]1C(=O)N[C@H](C(=O)NCC(=O)N2CCC(O)CC2)CCCCNC(=O)OCCC[C@@H]1C(=O)NO |  |
| 2300 | CNC(=O)[C@@H]1CCCCN(C)C(=O)OCCC[C@H](C(=O)NO)[C@@H](CC(C)C)C(=O)N1 | Ki [1]: < 1 nM; Ki (Interstitial collagenase): < 1 nM |
| 160 | CC(C)C[C@H]1C(=O)N[C@H](C(=O)NCC(=O)N2CCN(C)CC2)CCCCNC(=O)OCCC[C@@H]1C(=O)NO |  |
